# The source made the active and inactive calls.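 Rule for the calls, unless noted: active = visual image review flags a hit and inhibition of aggregation exceeds 20%; inconclusive = visual hit but inhibition at or below 20%; inactive = no hit on visual image review.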
# How the values were obtained:
# [1] = inhibitors of TNFa-induced NFkB p65 translocation, primary screen, imaging, HUVEC, MLSMR starter and 10KST1 sets (AID 438;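 active = inhibition above 20% together with a positive visual image hit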;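 note: compound added about 3h40 before a 20 min TNFalpha stimulation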;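 for inhibition: signal is the nuclear over cytoplasmic p65 intensity ratio per well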); conditions: HUVEC TNFa-induced p65 nuclear translocation; cell count: measured here: nuclei count (cytotoxicity indicator), at 2.08 µM; inhibition: at 2 µM, stronger effect = higher value, 0% TNFa-plus-vehicle, 100% no-TNFa wells
# [2] = inhibitors of mutant huntingtin aggregation, primary screen, imaging, exon1htt(103Q)mCFP cells, high-content imaging (AID 483); conditions: exon1htt(103Q)mCFP cell line, aggregate imaging, at 2 µM; inhibition of aggregation: stronger effect = higher value; nuclei count: measured here: cell count, toxicity;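 note: compound exposure lasted 3 days before fixation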;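 for nuclei count: percent of the per-plate median nuclei count of sample wells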
# [3] = inhibitors of E-selectin induction by TNFa, primary screen, imaging, HUVEC, immunofluorescence, MLSMR starter and 10KST1 sets (AID 487;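 active = visually confirmed hit in the image check and inhibition above 20%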;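 for inhibition: signal is fraction of cell area covered by stained E-selectin grains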;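 for nuclei count: 100% = median nuclei count of all wells on the same plate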); conditions: HUVEC TNFalpha-induced E-selectin immunofluorescence imaging, at 2 µM; inhibition: stronger effect = higher value; nuclei count: measured here: cell number, toxicity
# [4] = target: Voltage-gated potassium channel subunit beta-2 (Rattus norvegicus) (UniProt P62483); assay: KvBeta enzyme negative modulators, primary screen, biochemical, NADPH fluorescence (AID 622;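 active = fluorescence slope higher than the sample average by over 3 SD, cut at about -0.22 in these data, passing the limit was not always enough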;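 note: slope of raw intensity against log time taken from 70 to 1610 s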); conditions: recombinant KvBeta, 4-cyanobenzaldehyde reduction, at 10 µM, stronger effect = higher value
# [5] = target: Voltage-gated potassium channel subunit beta-2 (Rattus norvegicus) (UniProt P62483); assay: KvBeta positive modulators, primary screen, biochemical, NADPH fluorescence (AID 623;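 active = NADPH fluorescence slope more negative than the mean of all samples by about 3 SD, 99.7% confidence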;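 note: fluorescence intensity change per second fitted from 20 to 320 s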); conditions: Recombinant KvBeta, NADPH fluorescence decrease slope, 10 min; at 10 µM; stronger effect = lower value
# [6] = target: Muscarinic acetylcholine receptor M4 (Homo sapiens) (UniProt P08173); assay: compounds altering M4/GIRK thallium flux, either direction, primary screen, M4 allosteric agonist project, cell-based, HEK293 M4/GIRK, BTC-AM (AID 625;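 active = fluorescence slope after compound addition differing from the mean of all tested samples at 99.7% confidence, mostly higher but some lower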;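 note: thallium influx through GIRK channels coupled to M4 in HEK293 cells with BTC-AM dye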); conditions: at 10 µM, actives lie on both sides
# Method in brief: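 assay system = HEK293 cells with M4 receptor and GIRK channels | medium = pH 7.3 thallium assay buffer | doses = 10 µM final, single point | timing = cells overnight at 37 °C, BTC-AM loading 1 h, reads 2 min total | signal = BTC-AM fluorescence, 1 Hz kinetic reads | read-out = post-addition slope, 15–24 s, of baseline-normalized fluorescence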
# [7] = inhibitors of Sendai virus-induced IRF3 signaling, primary screen, TLR/RLR signaling modifier project, cell-based, Sendai virus stimulus, luciferase, 10K MLSCN set (AID 602276;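 active = inhibition at or above 50% at 10 µM; inactive = inhibition below 50%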;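 note: firefly luciferase from ISG56 promoter only with Renilla not read in this screen; 0% = Sendai virus plus DMSO and 100% = medium plus DMSO without virus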); conditions: HEK293 RL24 IRF3 luciferase reporter, at 10 µM, stronger effect = higher value
# [8] = inhibitors of poly I:C-induced TLR3 signaling, primary screen, cell-based, poly I:C stimulus, luciferase, 10K MLSCN set (AID 602277;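 active = inhibition of the reporter signal at or above 50%; inactive = inhibition below 50%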); conditions: HEK293-TLR3 RL24 IRF3 luciferase reporter, at 10 µM, stronger effect = higher value
# Voltage-gated potassium channel subunit beta-2 (Rattus norvegicus), sequence (P62483 whole entry, looked up): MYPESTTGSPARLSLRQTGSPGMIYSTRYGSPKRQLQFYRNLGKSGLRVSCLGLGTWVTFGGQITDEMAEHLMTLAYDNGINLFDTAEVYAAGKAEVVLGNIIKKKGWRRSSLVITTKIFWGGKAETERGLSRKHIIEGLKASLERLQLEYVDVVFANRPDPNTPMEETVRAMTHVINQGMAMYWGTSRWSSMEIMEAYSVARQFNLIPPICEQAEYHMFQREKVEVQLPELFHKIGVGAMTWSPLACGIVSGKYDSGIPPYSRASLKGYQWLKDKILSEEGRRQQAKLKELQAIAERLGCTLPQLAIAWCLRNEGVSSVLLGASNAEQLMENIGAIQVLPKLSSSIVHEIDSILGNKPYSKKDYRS
# Muscarinic acetylcholine receptor M4 (Homo sapiens), sequence (P08173 whole entry, looked up): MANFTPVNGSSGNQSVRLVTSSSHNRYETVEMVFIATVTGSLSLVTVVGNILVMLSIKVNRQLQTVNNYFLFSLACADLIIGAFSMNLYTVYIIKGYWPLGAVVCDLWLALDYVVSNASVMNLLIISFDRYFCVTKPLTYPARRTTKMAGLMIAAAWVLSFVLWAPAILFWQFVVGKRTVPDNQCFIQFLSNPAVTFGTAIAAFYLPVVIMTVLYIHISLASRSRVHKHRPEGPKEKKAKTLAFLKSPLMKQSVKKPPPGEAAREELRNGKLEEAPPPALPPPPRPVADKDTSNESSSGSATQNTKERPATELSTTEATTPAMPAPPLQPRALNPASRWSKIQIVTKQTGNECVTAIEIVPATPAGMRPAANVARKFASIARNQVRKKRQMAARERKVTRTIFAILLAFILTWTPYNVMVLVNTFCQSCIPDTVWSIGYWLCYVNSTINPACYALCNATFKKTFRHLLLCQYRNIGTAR
Compound,cell count [1],inhibition [1],inhibition of aggregation [2],nuclei count [2],inhibition [3],nuclei count [3],fluorescence slope [4],NADPH fluorescence slope [5],fluorescence slope [6],inhibition [7],inhibition [8]
Cn1c(=O)n(C)c2cc(NC(=O)C(F)(F)F)ccc21,231,-14.4% (inactive),34.3% (active),96.5%,-10.9% (inactive),103%,-0.449 (inactive),-3.6e-06 (inactive),0.00534 (inactive),5.97% (inactive),17.7% (inactive)
Cc1ccc(S(=O)(=O)CCc2nnc(NC(=O)c3cnccn3)s2)cc1,578,-46.9% (inactive),-22.9% (inactive),116%,-82.9% (inactive),117%,-0.407 (inactive),-8.1e-06 (inactive),0.00653 (inactive),10.8% (inactive),22.5% (inactive)
Cc1cc(=O)oc2cc(Oc3ncccn3)ccc12,476,2.4% (inactive),9% (inactive),93.1%,-29.9% (inactive),111%,-0.427 (inactive),-1.6e-05 (inactive),0.00578 (inactive),-6.46% (inactive),-5.6% (inactive)
CC(=O)N1CCc2cc(S(=O)(=O)CCC(=O)N3CCN(c4ccccn4)CC3)ccc21,592,-2.7% (inactive),2.8% (inactive),107%,-65.1% (inactive),94.5%,-0.456 (inactive),5.1e-05 (inactive),0.0102 (inactive),-15.2% (inactive),-27.2% (inactive)
c1ccc(-c2cn3c4c(sc3n2)CCCC4)cc1,789,-4.8% (inactive),40% (inactive),118%,-34.8% (inactive),116%,-0.493 (inactive),-7.1e-06 (inactive),0.00593 (inactive),5.66% (inactive),71.3% (active)
CCS(=O)(=O)c1nc2ccccc2n1CC(=O)N1CCCCC1,507,9.7% (inactive),-6.2% (inactive),89.2%,-32.9% (inactive),99.3%,-0.425 (inactive),-2.1e-05 (inactive),0.00578 (inactive),17.6% (inactive),27% (inactive)
CCN1CCN(C(=O)c2cn(CCOC)c(=O)c3c2c2ccccc2n3C)CC1,460,2.7% (inactive),2.4% (inactive),108%,-40.3% (inactive),109%,-0.582 (inactive),-6.9e-06 (inactive),0.00622 (inactive),6.11% (inactive),14.5% (inactive)
CCN(C(=O)c1cc2cc3ccc(C)cc3nc2o1)c1ccc(OC)cc1,225,-1.3% (inactive),0.1% (inactive),107%,-11% (inactive),106%,-0.431 (inactive),-1.6e-05 (inactive),0.00704 (inactive),-25.1% (inactive),-79.8% (inactive)
COc1cc(C2C(C(=O)c3ccc(C)o3)=C(O)C(=O)N2c2cc(C)on2)cc(Br)c1O (stereo not drawn),724,-16.4% (inactive),-2.8% (inactive),109%,-127% (inactive),118%,-0.518 (inactive),-3e-05 (inactive),0.00505 (inactive),13.3% (inactive),19.1% (inactive)
O=C(CN1C(=O)COc2ccccc21)NCCN1CCc2ccccc2C1,681,7.3% (inactive),30.2% (inactive),95%,-2.1% (inactive),92.7%,-0.573 (inactive),-5.4e-05 (inactive),0.00634 (inactive),12.1% (inactive),26.1% (inactive)
CCOC(=O)c1[nH]c(C)c(C(=O)N2CCN(c3ccc(F)cc3)CC2)c1C,755,-2.2% (inactive),-27% (inactive),118%,-175% (inactive),119%,-0.451 (inactive),1.1e-05 (inactive),0.00564 (inactive),1.11% (inactive),8.18% (inactive)
O=C(Nc1ccccc1C(=O)NCC1CCCO1)c1ccco1 (stereo not drawn),304,-8% (inactive),-23.2% (inactive),95.5%,-50.7% (inactive),123%,-0.458 (inactive),2.2e-05 (inactive),0.00531 (inactive),9.09% (inactive),15.4% (inactive)
CC(c1ccco1)N(C(=O)c1ccc(S(=O)(=O)N2CCCCC2)cc1)c1ccccn1 (stereo not drawn),265,18.1% (inactive),13.8% (inactive),109%,-32.7% (inactive),105%,-0.506 (inactive),-0.000211 (active),0.0101 (inactive),6.94% (inactive),8.51% (inactive)
COc1cccc(S(=O)(=O)Nc2cccnc2)c1,625,-15.2% (inactive),-31.5% (inactive),119%,-20.1% (inactive),96.4%,-0.552 (inactive),3.5e-05 (inactive),0.00542 (inactive),5.36% (inactive),-3.49% (inactive)
Cc1cccc(C)c1NC(=O)N1CCN(C2CCCCC2)CC1,364,1.2% (inactive),-2% (inactive),106%,-8.3% (inactive),106%,-0.578 (inactive),-3.9e-05 (inactive),0.00564 (inactive),-1.81% (inactive),18.1% (inactive)
CCOC(=O)c1ccccc1NC(=O)Cn1cnc2c(cnn2-c2ccc(OC)cc2)c1=O,705,-25.5% (inactive),-6.3% (inactive),108%,-0.4% (inactive),101%,-0.237 (inactive),-4.6e-06 (inactive),0.0067 (inactive),10.8% (inactive),22.8% (inactive)
CCOC(=O)C1=C(CC)Nc2ccccc2N=C1NC(=O)Cn1cnc2ccccc2c1=O,529,6.3% (inactive),6.9% (inactive),117%,-28.7% (inactive),123%,-0.534 (inactive),-4.1e-05 (inactive),0.00608 (inactive),10.4% (inactive),20% (inactive)
Cc1ccc(NC(=O)CS(=O)CC(=O)NCC2CCCO2)cc1 (stereo not drawn),515,7.1% (inactive),17.5% (inactive),100%,-38.7% (inactive),117%,-0.309 (inactive),1.2e-05 (inactive),0.00727 (inactive),-20.7% (inactive),-6.01% (inactive)
O=C1CC(c2ccc(S(=O)(=O)N3CCN(c4ccccc4)CC3)cc2)CN1 (stereo not drawn),426,0.3% (inactive),7.2% (inactive),102%,75.6% (active),44.2%,-0.289 (inactive),-4.6e-05 (inactive),0.00584 (inactive),5.45% (inactive),14.5% (inactive)
CCCC(=O)Nc1ccc(NC(=O)c2cccs2)cn1,425,6.7% (inactive),10.4% (inactive),106%,-445% (inactive),140%,-0.578 (inactive),-3.4e-05 (inactive),0.00548 (inactive),-12.8% (inactive),-57.7% (inactive)
Nc1nonc1C(=O)NCCNCc1cc(Br)ccc1OCc1ccccc1F,422,-2.4% (inactive),18.5% (inactive),89.6%,-4.2% (inactive),123%,-0.574 (inactive),-3.2e-05 (inactive),0.00396 (inactive),-2.45% (inactive),-30.4% (inactive)
CCC(C)OC(=O)C1=C(C)NC2=C(C(=O)C(C(=O)OC)C(C)C2)C1c1ccc(N(C)C)cc1 (stereo not drawn),280,-2.4% (inactive),12.6% (inactive),104%,-8.6% (inactive),115%,-0.579 (inactive),2.1e-05 (inactive),0.00551 (inactive),14.7% (inactive),25.6% (inactive)
Nc1nc(CSCc2ccccc2)nc(N2CCOCC2)n1,685,0.8% (inactive),-6.3% (inactive),95.4%,17.1% (inactive),104%,-0.262 (inactive),-1.3e-05 (inactive),0.0049 (inactive),-22.6% (inactive),-81.5% (inactive)
COc1ccc(-c2ccc(CCC(=O)O)n2NC(=O)c2cccs2)cc1,645,-3.5% (inactive),-1.9% (inactive),108%,-35.1% (inactive),131%,-0.464 (inactive),-3.6e-05 (inactive),0.00607 (inactive),2.14% (inactive),42.4% (inactive)
C=C(C)Cn1c(CCNC(=O)CC)nc2ccccc21,494,-28.5% (inactive),1.3% (inactive),101%,-107% (inactive),112%,-0.433 (inactive),-6.1e-05 (inactive),0.00575 (inactive),9.76% (inactive),14.1% (inactive)
Cc1ccccc1-c1nc(CN2CCC(C(=O)NCCCN3CCCC3)CC2)c(C)o1,223,0% (inactive),-91.5% (inactive),101%,25.4% (inactive),94.2%,-0.553 (inactive),7.2e-05 (inactive),0.00435 (inactive),-136% (inactive),56.5% (active)
Cc1cc(NC(=O)CS(=O)(=O)c2cn(Cc3cccc(F)c3)c3ccccc23)no1,815,-6.6% (inactive),6.9% (inactive),116%,-94.1% (inactive),107%,-0.262 (inactive),-2.4e-05 (inactive),0.00574 (inactive),11.5% (inactive),0.399% (inactive)
CN(C=O)CP(=O)(O)CCN1CCCC1=O,447,7% (inactive),19.4% (inactive),90.6%,27% (inactive),106%,-0.589 (inactive),-5.8e-05 (inactive),0.00412 (inactive),14.6% (inactive),25.4% (inactive)

# Source: PubChem BioAssay
